These results are taken from ChEMBL document CHEMBL2176874, “1-(sulfonyl)-5-(arylsulfonyl)indoline as activators of the tumor cell specific M2 isoform of pyruvate kinase” (Bioorg Med Chem Lett, 2012).

A short description of data set [1]: Half life in human liver microsomes at 1 uM by LC-MS/MS analysis. Background: Microsomes from liver hold many membrane-bound enzymes, among them those of drug oxidation.
Data set [2] deals with Pyruvate kinase PKM (Homo sapiens) (UniProt P14618). As to the kind of experiment: Activation of human pyruvate kinase M2 using phosphoenolpyruvate as substrate assessed as concentration required for 50% activation by kinaseGlo assay.
Chain of Pyruvate kinase PKM (Homo sapiens) (P14618 2-531 limits assumed): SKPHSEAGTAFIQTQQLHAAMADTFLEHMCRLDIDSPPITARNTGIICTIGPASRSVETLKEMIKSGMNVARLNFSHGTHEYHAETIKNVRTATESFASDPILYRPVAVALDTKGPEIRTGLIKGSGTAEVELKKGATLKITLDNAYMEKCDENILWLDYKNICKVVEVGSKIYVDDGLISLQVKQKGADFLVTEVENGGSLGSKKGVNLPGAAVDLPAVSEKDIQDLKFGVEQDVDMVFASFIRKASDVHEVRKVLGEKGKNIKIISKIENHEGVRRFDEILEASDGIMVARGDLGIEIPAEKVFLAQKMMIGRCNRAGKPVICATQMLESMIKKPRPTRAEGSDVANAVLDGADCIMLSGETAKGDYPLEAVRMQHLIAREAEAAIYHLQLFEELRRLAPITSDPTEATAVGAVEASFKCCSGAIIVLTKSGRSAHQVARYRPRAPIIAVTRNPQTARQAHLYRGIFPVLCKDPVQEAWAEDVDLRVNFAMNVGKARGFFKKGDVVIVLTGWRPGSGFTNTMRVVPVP
Data set [3] has the same target. As to the kind of experiment: Activation of human pyruvate kinase M2 using phosphoenolpyruvate as substrate by kinaseGlo assay relative to control. The essentials: (§1)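 Cell-free enzymatic pyruvate kinase activity assay. Maximal activation is expressed as the percentage rise in enzyme activity above basal level, with 0% set as enzyme activity without compound.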
In general terms: In Kinase-Glo more light means more ATP remaining.

A short description of data set [4]: Serum protein binding in human at 1 uM after 5 hrs by LC-MS/MS analysis. It is filed as ADME, cell-free. Particulars: read-out: PB (converted).
A short description of data set [5]: Efflux ratio of apparent permeability from basal to apical to apical to basal side of human Caco2 cells at 10 uM after 90 mins by LC-MS/MS analysis. Particulars: Caco-2.
Data set [6] can be described thus: Apparent permeability from apical to basal side of human Caco2 cells at 10 uM after 90 mins by LC-MS/MS analysis. Particulars: Caco-2.
Data set [7] in a line: Apparent permeability from basal to apical side of human Caco2 cells at 10 uM after 90 mins by LC-MS/MS analysis. Particulars: Caco-2. (Passage across Caco-2 layers is used to estimate intestinal permeability.)
In the next data set the target is hERG (KCNH2) (Homo sapiens, UniProt Q12809). As to the kind of experiment: Inhibition of human ERG expressed in CHO cells at 1 uM measured up to 3 mins by whole cell patch clamp assay. Particulars: CHO cells expressing human ERG. It is filed as cell-based.
Chain of hERG (KCNH2) (Q12809 whole entry): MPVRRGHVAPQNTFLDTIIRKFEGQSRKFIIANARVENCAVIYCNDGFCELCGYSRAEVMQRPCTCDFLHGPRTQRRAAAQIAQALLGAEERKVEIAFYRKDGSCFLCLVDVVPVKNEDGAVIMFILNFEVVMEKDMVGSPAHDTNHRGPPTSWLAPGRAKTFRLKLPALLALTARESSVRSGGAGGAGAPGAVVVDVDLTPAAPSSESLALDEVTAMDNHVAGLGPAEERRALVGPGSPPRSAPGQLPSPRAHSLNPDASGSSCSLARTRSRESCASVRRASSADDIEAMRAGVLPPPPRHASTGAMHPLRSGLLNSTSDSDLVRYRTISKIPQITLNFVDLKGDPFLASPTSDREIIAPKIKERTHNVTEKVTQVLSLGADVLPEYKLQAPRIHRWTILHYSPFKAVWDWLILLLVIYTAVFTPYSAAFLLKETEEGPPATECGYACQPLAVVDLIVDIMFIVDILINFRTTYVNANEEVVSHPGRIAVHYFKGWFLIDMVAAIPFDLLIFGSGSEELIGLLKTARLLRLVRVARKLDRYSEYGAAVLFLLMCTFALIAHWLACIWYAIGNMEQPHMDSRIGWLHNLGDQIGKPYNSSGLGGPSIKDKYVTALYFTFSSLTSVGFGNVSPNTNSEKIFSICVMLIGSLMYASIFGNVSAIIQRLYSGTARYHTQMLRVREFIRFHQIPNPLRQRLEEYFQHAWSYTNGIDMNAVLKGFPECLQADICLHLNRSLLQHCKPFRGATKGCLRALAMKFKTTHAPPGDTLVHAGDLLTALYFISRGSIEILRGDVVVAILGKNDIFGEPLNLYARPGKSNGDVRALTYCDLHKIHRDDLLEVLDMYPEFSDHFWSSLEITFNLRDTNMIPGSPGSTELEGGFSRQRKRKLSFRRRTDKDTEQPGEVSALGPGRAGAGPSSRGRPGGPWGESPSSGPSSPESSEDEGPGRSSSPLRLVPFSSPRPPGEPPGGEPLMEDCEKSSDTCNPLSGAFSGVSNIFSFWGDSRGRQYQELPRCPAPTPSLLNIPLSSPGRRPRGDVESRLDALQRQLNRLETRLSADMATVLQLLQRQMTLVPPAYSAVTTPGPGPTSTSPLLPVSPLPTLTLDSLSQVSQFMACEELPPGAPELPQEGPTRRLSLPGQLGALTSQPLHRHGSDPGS
The target of data set [8] is Pyruvate kinase PKLR (Homo sapiens) (UniProt P30613). As to the kind of experiment: Activation of human pyruvate kinase R using phosphoenolpyruvate as substrate by kinaseGlo assay relative to control. The essentials:
as §1

The target is the same in data set [9]. As to the kind of experiment: Activation of human pyruvate kinase L using phosphoenolpyruvate as substrate assessed as concentration required for 50% activation by kinaseGlo assay.
The target in data set [10] is Pyruvate kinase PKM (Homo sapiens) (UniProt P14618). As to the kind of experiment: Activation of human pyruvate kinase M1 using phosphoenolpyruvate as substrate by kinaseGlo assay.
For data set [11] the target is unchanged. As to the kind of experiment: Activation of human pyruvate kinase M1 using phosphoenolpyruvate as substrate by kinaseGlo assay relative to control. A digest of the protocol: as §1
Data set [12] has as its target Pyruvate kinase PKLR (Homo sapiens) (UniProt P30613). As to the kind of experiment: Activation of human pyruvate kinase R using phosphoenolpyruvate as substrate assessed as concentration required for 50% activation by kinaseGlo assay.
Data set [13] has the same target. As to the kind of experiment: Activation of human pyruvate kinase L using phosphoenolpyruvate as substrate by kinaseGlo assay relative to control. The essentials:
as §1

Activity calls are given as the source filed them. No cut-off for these calls is given here. Where only a bound is given, the exact number is not on record here.

Chain of Pyruvate kinase PKLR (Homo sapiens) (P30613 whole entry, looked up): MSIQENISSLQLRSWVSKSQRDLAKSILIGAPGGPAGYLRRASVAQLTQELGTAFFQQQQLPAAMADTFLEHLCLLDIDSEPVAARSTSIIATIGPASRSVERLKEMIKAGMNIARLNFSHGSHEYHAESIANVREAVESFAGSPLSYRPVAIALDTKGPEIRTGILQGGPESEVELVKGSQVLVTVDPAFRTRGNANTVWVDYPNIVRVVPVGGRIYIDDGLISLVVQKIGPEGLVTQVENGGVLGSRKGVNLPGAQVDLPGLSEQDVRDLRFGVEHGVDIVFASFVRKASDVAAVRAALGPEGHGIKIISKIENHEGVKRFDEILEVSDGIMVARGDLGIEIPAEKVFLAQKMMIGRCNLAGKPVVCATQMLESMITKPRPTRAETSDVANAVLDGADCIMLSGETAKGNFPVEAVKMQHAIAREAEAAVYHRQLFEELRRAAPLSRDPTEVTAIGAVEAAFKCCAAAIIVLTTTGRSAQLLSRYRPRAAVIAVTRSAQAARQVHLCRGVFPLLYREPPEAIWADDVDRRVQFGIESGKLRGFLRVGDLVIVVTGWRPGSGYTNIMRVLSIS

The molecule `CCS(=O)(=O)N1CCc2cc(C(=O)CSc3ccc4c(c3)OCCCO4)ccc21` showed a half-life at 1 µM in [1] (liver microsomes) of 1.4 min. Also, in data set [2], the Activity came to 0.51 µM. In addition, the max activation in data set [3] was 149%.
Regarding `CS(=O)(=O)Nc1ccc(C(=O)CSc2ccc3c(c2)OCCO3)cc1`, in data set [1] (microsomes), the half-life at 1 µM turned out to be 3.3 min. For the same molecule, the Activity in [2] worked out at 2.5 µM. For the same molecule, the max activation in [3] came to 140%.
For `CS(=O)(=O)N1Cc2ccc(S(=O)(=O)c3ccc4c(c3)OCCO4)cc2C1`, in data set [4], the fraction unbound at 5 h, 1 µM is 0.091. In data set [1] (liver microsomes), the half-life at 1 µM is > 45 min. In addition, in data set [5], the efflux ratio at 1.5 h, 10 µM was 1.06. Further, in data set [2], the Activity was found to be 0.017 µM. Also, the Papp A→B at 1.5 h, 10 µM in data set [6] stood at 30.4 ×10⁻⁶ cm/s. In addition, the Papp B→A at 1.5 h, 10 µM in [7] was found to be 32.4 ×10⁻⁶ cm/s. Further, the max activation in data set [3] is 125%. This molecule also registered an inhibition at 0.05 h, 1 µM on hERG (KCNH2) of 7.3%.
For the molecule `CCS(=O)(=O)N1CCc2cc(S(=O)(=O)c3ccc4c(c3)OCCO4)ccc21`, in data set [2], the Activity was 0.027 µM. Besides, in data set [3], the max activation came to 89%.
The matching figures for `Cc1cn(S(C)(=O)=O)c2ccc(S(=O)(=O)c3ccc4c(c3)OCCO4)cc12`: 2.72 µM and 154%.
The corresponding values for `CC1Cc2cc(S(=O)(=O)c3ccc4c(c3)OCCO4)ccc2N1S(=O)(=O)c1c(F)cccc1F` (racemic) are 0.5 µM and 168%.
The corresponding values for `CC1Cc2cc(S(=O)(=O)c3ccc4c(c3)OCCO4)ccc2N1S(=O)(=O)Cc1ccccc1` (racemic) are 1.6 µM and 111%.
Regarding `O=S(=O)(c1ccc2c(c1)CCN2S(=O)(=O)c1cccc(F)c1)c1ccc2c(c1)OCCO2`, the Activity in data set [2] turned out to be 0.03 µM. Besides, the max activation in data set [3] was 87%.
As for `CS(=O)(=O)N1CCc2cc(S(=O)(=O)c3ccc4c(c3)OCCO4)ccc21`, in [4], the fraction unbound at 5 h, 1 µM was 0.059. Also, the half-life at 1 µM in [1] (microsomes) was found to be 26 min. For the same molecule, the max activation was determined as 34% in data set [8], 33% in [13] and 106% in [3]. Moreover, the Activity in data set [9] was > 100 µM; in data set [12] it was > 100 µM; in data set [2], 0.045 µM. Further, in data set [10], the result was inactive. Moreover, the efflux ratio at 1.5 h, 10 µM in data set [5] worked out at 1.14. Also, in data set [11], the max activation entry is “inactive”. Further, the Papp A→B at 1.5 h, 10 µM in data set [6] was determined as 37.5 ×10⁻⁶ cm/s. Besides, in data set [7], the Papp B→A at 1.5 h, 10 µM came out at 43 ×10⁻⁶ cm/s. At hERG (KCNH2), this molecule showed an inhibition at 0.05 h, 1 µM of 9%.
As for `CC(C)CS(=O)(=O)N1Cc2ccc(S(=O)(=O)c3ccc4c(c3)OCCO4)cc2C1`, the Activity in [2] is 0.189 µM. The molecule also had a max activation in [3] of 91.5%.
For the molecule `CC1Cc2cc(C(=O)CSc3ccc4c(c3)OCCO4)ccc2N1S(C)(=O)=O` (racemic), the half-life at 1 µM in data set [1] (liver microsomes) turned out to be 3.4 min. Further, in [2], the Activity is 0.55 µM. Further, the max activation in [3] is 164%.
For `CS(=O)(=O)n1ccc2cc(S(=O)(=O)c3ccc4c(c3)OCCO4)ccc21`, the Activity in [2] came out at 0.023 µM. In data set [3], this molecule displayed a max activation of 98%.
For `O=S(=O)(c1ccc2c(c1)CN(S(=O)(=O)c1ccccc1)C2)c1ccc2c(c1)OCCO2`, the Activity in [2] turned out to be 0.061 µM. For the same molecule, in data set [3], the max activation stood at 140%.
In the case of `CC1Cc2cc(S(=O)(=O)c3ccc4c(c3)OCCO4)ccc2N1S(=O)(=O)c1ccccc1` (racemic), in [2], the Activity turned out to be 0.6 µM. Moreover, in data set [3], the max activation was found to be 134%.
For `CCN(c1ccc(S(=O)(=O)c2ccc3c(c2)OCCO3)cc1)S(C)(=O)=O`, in data set [2], the Activity was found to be 41 µM. The molecule also returned a max activation in data set [3] of 100%.
As to `CCS(=O)(=O)N1Cc2ccc(S(=O)(=O)c3ccc4c(c3)OCCO4)cc2C1`, the Activity in [2] was found to be 0.02 µM. This molecule came in with a max activation in data set [3] of 35%.
Regarding `CS(=O)(=O)N1CCc2c1cc(F)c(S(=O)(=O)c1ccc3c(c1)OCCO3)c2F`, in data set [2], the Activity was 0.079 µM. In data set [3], this molecule had a max activation of 78%.
With `CC1Cc2cc(NS(=O)(=O)c3ccc4c(c3)OCCO4)ccc2N1S(C)(=O)=O` (racemic), in data set [2], the Activity is > 100 µM. Besides, the max activation in data set [3] was 32.5%.
For `CC1Cc2cc(C(=O)c3ccc4c(c3)OCCO4)ccc2N1S(C)(=O)=O` (racemic), the outcome in data set [2] was inactive.
For the molecule `CC1Cc2cc(S(=O)(=O)c3ccc4c(c3)OCCO4)ccc2N1S(C)(=O)=O` (racemic), the fraction unbound at 5 h, 1 µM in [4] was 0.075. For the same molecule, the half-life at 1 µM in [1] (liver microsomes) is 31.5 min. In data set [5], the efflux ratio at 1.5 h, 10 µM stood at 0.59. Moreover, in [2], the Activity worked out at 2 µM. Besides, the Papp A→B at 1.5 h, 10 µM in data set [6] was found to be 20.4 ×10⁻⁶ cm/s. Also, the Papp B→A at 1.5 h, 10 µM in [7] was found to be 12.1 ×10⁻⁶ cm/s. The max activation in [3] is 148%.
Regarding `O=S(=O)(c1ccc2c(c1)CCN2S(=O)(=O)C1CC1)c1ccc2c(c1)OCCO2`, the Activity in [2] came out at 0.017 µM. Also, the max activation in data set [3] turned out to be 105%.
For `COc1cccc(S(=O)(=O)N2c3ccc(S(=O)(=O)c4ccc5c(c4)OCCO5)cc3CC2C)c1` (racemic), the Activity in [2] was determined as 0.8 µM. Further, the max activation in data set [3] turned out to be 119%.
The corresponding values for `CC1Cc2cc(S(=O)(=O)Nc3ccc4c(c3)OCCO4)ccc2N1S(C)(=O)=O` (racemic) are 51 µM and 25.5%.
Consider `O=S(=O)(c1ccc2c(c1)CCN2S(=O)(=O)c1ccccc1)c1ccc2c(c1)OCCO2`, for which the Activity in data set [2] is 0.093 µM. Also, the max activation in [3] was determined as 122%.
For `CC1Cc2cc(S(=O)(=O)c3ccc4c(c3)OCCO4)ccc2N1S(=O)(=O)c1ccc(F)cc1` (racemic), in [2], the Activity was found to be 0.6 µM. The same molecule gave a max activation in [3] of 159%.
On to `CC(C)N(c1ccc(S(=O)(=O)c2ccc3c(c2)OCCO3)cc1)S(C)(=O)=O`, for which the Activity in [2] was 2.8 µM. Further, the max activation in [3] stood at 194%.
As for `CS(=O)(=O)N1CCCc2cc(S(=O)(=O)c3ccc4c(c3)OCCO4)ccc21`, in [2], the Activity came to 2.3 µM. Moreover, the max activation in [3] was 152%.
With `CCN(c1ccc(S(=O)(=O)c2ccc3c(c2)OCCO3)c(C)c1)S(C)(=O)=O`, the Activity in [2] worked out at 2.7 µM. In data set [3], this molecule yielded a max activation of 160%.
As for `CCS(=O)(=O)N1CCc2cc(C(=O)CSc3cccc(OC)c3)ccc21`, the Activity in [2] came out at 2.4 µM. In data set [3], this molecule came in with a max activation of 110%.
Take `O=P(O)(O)OC[C@H]1O[C@@](O)(COP(=O)(O)O)[C@@H](O)[C@@H]1O`: the Activity in data set [2] was 0.08 µM. This molecule had a max activation in data set [3] of 148%.
The matching figures for `CS(=O)(=O)N1CCCc2cc(C(=O)CSc3ccc4c(c3)OCCO4)ccc21`: 1.3 µM and 107%.
As for `CCS(=O)(=O)N1CCc2cc(C(=O)CSc3ccc(F)cc3F)ccc21`, the Activity in data set [2] was determined as 4.1 µM. This molecule gave a max activation in data set [3] of 171%.

One may read the half-life as the time in which the quantity being followed falls by half. As a reminder, the efflux ratio is a quotient of directional permeabilities that is used to spot active efflux. As usually defined, the Papp A→B is how fast a substance crosses the layer from the apical side. A word on the Papp B→A: it is how fast a substance crosses the layer from the basolateral side. In general, inhibition refers to the share of the control response that was lost under treatment. A high value points to a response far below the control.
